Test results reported in ChEMBL document CHEMBL3351861, “New synthetic sulfone derivatives inhibit growth, adhesion and the leucine arylamidase APE2 gene expression of Candida albicans in vitro” (2015).
≈ marks a conversion by molar mass, not a printed value.

Legend:
[1] = system: Candida albicans; experiment: Antifungal activity against Candida albicans CAI4 expressing delta-cph1 gene assessed as growth inhibition at 0.25 ug/ml by CLSI M27-A3 method; assay type: functional; settings: read-out: GI
Summary of the method: (§1)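 CLSI M27-A3 broth microdilution in RPMI, read after 48 h. Strains pre-grown 18 h in YEPD at 30°C. Final inoculum 0.5×10^2–2.5×10^3 cells/ml. Two-fold dilutions in RPMI came from a 1600 µg/ml stock in water with 9% DMSO; final DMSO was 0.09%. OD405 read, % inhibition = 100 − (CTW−SCW)/(GCW−SCW). Triplicate on three occasions, mean±SD.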

[2] = system: Candida albicans; experiment: Antifungal activity against Candida albicans CAI4 expressing delta-efg1 (EFG1) gene assessed as growth inhibition at 0.25 ug/ml by CLSI M27-A3 method; assay type: functional; settings: read-out: GI; summary of the method: as §1
[3] = system: Candida albicans; experiment: Antifungal activity against Candida albicans CAI4 expressing delta-cph1/delta-efg1 gene assessed as growth inhibition at 0.25 ug/ml by CLSI M27-A3 method; assay type: functional; settings: read-out: GI; summary of the method: as §1
[4] = system: Candida albicans; experiment: Antifungal activity against Candida albicans CAI4 expressing delta-cph1/delta-efg1 (EFG1) gene assessed as growth inhibition at 0.25 ug/ml by CLSI M27-A3 method; assay type: functional; settings: read-out: GI; summary of the method: as §1
[5] = system: Candida albicans; experiment: Antifungal activity against Candida albicans 90028 assessed as growth inhibition at by CLSI M27-A3 method; assay type: functional
[6] = system: Candida albicans; experiment: Antifungal activity against Candida albicans CAI4 expressing delta-cph1 (CPH1) gene assessed as growth inhibition at by CLSI M27-A3 method; assay type: functional
[7] = system: Candida albicans; experiment: Antifungal activity against Candida albicans CAI4 expressing delta-cph1/delta-efg1 gene assessed as growth inhibition at by CLSI M27-A3 method; assay type: functional
[8] = system: Candida albicans; experiment: Antifungal activity against Candida albicans CAI4 expressing delta-cph1/delta-efg1 (EFG1) gene assessed as growth inhibition at by CLSI M27-A3 method; assay type: functional
[9] = system: Candida albicans; experiment: Antifungal activity against Candida albicans 90028 assessed as growth inhibition at 16 ug/ml by CLSI M27-A3 method; assay type: functional; settings: read-out: GI; summary of the method: as §1
[10] = system: Candida albicans; experiment: Antifungal activity against Candida albicans CAI4 expressing delta-cph1 gene assessed as growth inhibition at 16 ug/ml by CLSI M27-A3 method; assay type: functional; settings: read-out: GI; summary of the method: as §1
[11] = system: Candida albicans; experiment: Antifungal activity against Candida albicans CAI4 expressing delta-cph1/delta-efg1 (EFG1) gene assessed as growth inhibition at 16 ug/ml by CLSI M27-A3 method; assay type: functional; settings: read-out: GI; summary of the method: as §1
[12] = system: Candida albicans; experiment: Antifungal activity against Candida albicans 90028 assessed as growth inhibition at 8 ug/ml by CLSI M27-A3 method; assay type: functional; settings: read-out: GI; summary of the method: as §1
[13] = system: Candida albicans; experiment: Antifungal activity against Candida albicans CAI4 expressing delta-cph1 gene assessed as growth inhibition at 8 ug/ml by CLSI M27-A3 method; assay type: functional; settings: read-out: GI; summary of the method: as §1
[14] = system: Candida albicans; experiment: Antifungal activity against Candida albicans CAI4 expressing delta-efg1 (EFG1) gene assessed as growth inhibition at 8 ug/ml by CLSI M27-A3 method; assay type: functional; settings: read-out: GI; summary of the method: as §1
[15] = system: Candida albicans; experiment: Antifungal activity against Candida albicans 90028 assessed as growth inhibition at 4 ug/ml by CLSI M27-A3 method; assay type: functional; settings: read-out: GI; summary of the method: as §1
[16] = system: Candida albicans; experiment: Antifungal activity against Candida albicans CAI4 expressing delta-cph1/delta-efg1 (EFG1) gene assessed as growth inhibition at 4 ug/ml by CLSI M27-A3 method; assay type: functional; settings: read-out: GI; summary of the method: as §1
[17] = system: Candida albicans; experiment: Antifungal activity against Candida albicans 90028 assessed as growth inhibition at 2 ug/ml by CLSI M27-A3 method; assay type: functional; settings: read-out: GI; summary of the method: as §1
[18] = system: Candida albicans; experiment: Antifungal activity against Candida albicans CAI4 expressing delta-efg1 (EFG1) gene assessed as growth inhibition at 2 ug/ml by CLSI M27-A3 method; assay type: functional; settings: read-out: GI; summary of the method: as §1
[19] = system: Candida albicans; experiment: Antifungal activity against Candida albicans CAI4 expressing delta-cph1/delta-efg1 (EFG1) gene assessed as growth inhibition at 2 ug/ml by CLSI M27-A3 method; assay type: functional; settings: read-out: GI; summary of the method: as §1
[20] = system: Candida albicans; experiment: Antifungal activity against Candida albicans CAI4 expressing delta-cph1 (CPH1) gene assessed as growth inhibition at 1 ug/ml by CLSI M27-A3 method; assay type: functional; settings: read-out: GI; summary of the method: as §1
[21] = system: Candida albicans; experiment: Antifungal activity against Candida albicans CAI4 expressing delta-efg1 (EFG1) gene assessed as growth inhibition at 1 ug/ml by CLSI M27-A3 method; assay type: functional; settings: read-out: GI; summary of the method: as §1
[22] = system: Candida albicans; experiment: Antifungal activity against Candida albicans CAI4 expressing delta-cph1/delta-efg1 (EFG1) gene assessed as growth inhibition at 1 ug/ml by CLSI M27-A3 method; assay type: functional; settings: read-out: GI; summary of the method: as §1
[23] = system: Candida albicans; experiment: Antifungal activity against Candida albicans CAI4 expressing delta-cph1 (CPH1) gene assessed as growth inhibition at 0.5 ug/ml by CLSI M27-A3 method; assay type: functional; settings: read-out: GI; summary of the method: as §1
[24] = system: Candida albicans; experiment: Antifungal activity against Candida albicans CAI4 expressing delta-efg1 (EFG1) gene assessed as growth inhibition at 0.5 ug/ml by CLSI M27-A3 method; assay type: functional; settings: read-out: GI; summary of the method: as §1
[25] = system: Candida albicans; experiment: Antifungal activity against Candida albicans CAI4 expressing delta-cph1/delta-efg1 (EFG1) gene assessed as growth inhibition at 0.5 ug/ml by CLSI M27-A3 method; assay type: functional; settings: read-out: GI; summary of the method: as §1
[26] = system: Candida albicans; experiment: Inhibition of cell adhesion of compound pre-treated Candida albicans CAI4 expressing delta-efg1 (EFG1) gene to human Caco2 cells assessed as cell adhesion level at 16 ug/ml pre-incubated for 18 hrs by colony counting method (reference value: 2.6 +/- 2.33%); assay type: functional, Caco-2; design: scale not given: the % may be the effect or the level left
[27] = system: Candida albicans; experiment: Inhibition of cell adhesion of compound pre-treated Candida albicans CAI4 expressing delta-cph1/delta-efg1 (EFG1) gene to human Caco2 cells assessed as cell adhesion level at 16 ug/ml pre-incubated for 18 hrs by colony counting method (reference value: 1.24 +/- 1.06%); assay type: functional, Caco-2; design: scale not given: the % may be the effect or the level left
[28] = system: Candida albicans; experiment: Inhibition of cell adhesion of compound pre-treated Candida albicans CAI4 expressing delta-cph1 gene to human Caco2 cells assessed as cell adhesion level at 8 ug/ml pre-incubated for 18 hrs by colony counting method (reference value: 1.6 +/- 0.65%); assay type: functional, Caco-2; design: scale not given: the % may be the effect or the level left
[29] = system: Candida albicans; experiment: Inhibition of cell adhesion of compound pre-treated Candida albicans CAI4 expressing delta-cph1 gene to human Caco2 cells assessed as cell adhesion level at 4 ug/ml pre-incubated for 18 hrs by colony counting method (reference value: 1.6 +/- 0.65%); assay type: functional, Caco-2; design: scale not given: the % may be the effect or the level left
[30] = system: Candida albicans; experiment: Inhibition of cell adhesion of compound pre-treated Candida albicans CAI4 expressing delta-cph1 (CPH1) gene to human Caco2 cells assessed as cell adhesion level at 4 ug/ml pre-incubated for 18 hrs by colony counting method (reference value: 5.37 +/- 12.4%); assay type: functional, Caco-2; design: scale not given: the % may be the effect or the level left
[31] = system: Candida albicans; experiment: Inhibition of cell adhesion of compound pre-treated Candida albicans CAI4 expressing delta-cph1 gene to human Caco2 cells assessed as cell adhesion level at 2 ug/ml pre-incubated for 18 hrs by colony counting method (reference value: 1.6 +/- 0.65%); assay type: functional, Caco-2; design: scale not given: the % may be the effect or the level left
[32] = system: Candida albicans; experiment: Inhibition of cell adhesion of compound pre-treated Candida albicans CAI4 expressing delta-efg1/delta-cph1 gene to human Caco2 cells assessed as cell adhesion level at 2 ug/ml pre-incubated for 18 hrs by colony counting method (reference value: 1.22 +/- 0.78%); assay type: functional, Caco-2; design: scale not given: the % may be the effect or the level left

MIC90 [5]	MIC90 [6]	MIC90 [7]	MIC90 [8]	SMILES	inhibition of growth at 0.25 µg/mL [1]	inhibition of growth at 0.25 µg/mL [2]	inhibition of growth at 0.25 µg/mL [3]	inhibition of growth at 0.25 µg/mL [4]	inhibition of growth at 16 µg/mL [9]	inhibition of growth at 16 µg/mL [10]	inhibition of growth at 16 µg/mL [11]	inhibition of growth at 8 µg/mL [12]	inhibition of growth at 8 µg/mL [13]	inhibition of growth at 8 µg/mL [14]	inhibition of growth at 4 µg/mL [15]	inhibition of growth at 4 µg/mL [16]	inhibition of growth at 2 µg/mL [17]	inhibition of growth at 2 µg/mL [18]	inhibition of growth at 2 µg/mL [19]	inhibition of growth at 1 µg/mL [20]	further results
4 µg/mL (≈ 9.45 µM)	4 µg/mL (≈ 9.45 µM)	4 µg/mL (≈ 9.45 µM)	4 µg/mL (≈ 9.45 µM)	NNc1ccc(S(=O)(=O)C(Cl)(Br)Br)cc1[N+](=O)[O-]	20%	98.6%	70%	72%	100%	100%	100%	100%	100%	99.8%	99.7%	99.1%	99.6%	99.1%	99.3%	98.8%	inhibition of growth at 1 µg/mL [21]: 98.8%; inhibition of growth at 1 µg/mL [22]: 98.8%; inhibition of growth at 0.5 µg/mL [23]: 98.8%; inhibition of growth at 0.5 µg/mL [24]: 98.8%; inhibition of growth at 0.5 µg/mL [25]: 98.8%; Activity [26]: 0.89%; Activity [27]: 1.5%; Activity [28]: 0.56%; Activity [29]: 0.22%; Activity [30]: 0.76%; Activity [31]: 0.51%; Activity [32]: 2.94%
16 µg/mL (≈ 41.7 µM)	16 µg/mL (≈ 41.7 µM)	16 µg/mL (≈ 41.7 µM)	16 µg/mL (≈ 41.7 µM)	O=[N+]([O-])c1cc(S(=O)(=O)C(Cl)(Cl)Br)ccc1Cl	97.4%	99%	98.3%	96.5%	99.6%	99.6%	99.8%	99.5%	99.3%	99.4%	99.4%	99.5%	98.9%	99.3%	99.3%	98.7%	inhibition of growth at 1 µg/mL [21]: 99.2%; inhibition of growth at 1 µg/mL [22]: 98.9%; inhibition of growth at 0.5 µg/mL [23]: 97.1%; inhibition of growth at 0.5 µg/mL [24]: 99%; inhibition of growth at 0.5 µg/mL [25]: 98.8%; Activity [26]: 0.77%; Activity [27]: 0.75%; Activity [28]: 0.35%; Activity [29]: 0.55%; Activity [30]: 1.39%; Activity [31]: 0.43%; Activity [32]: 0.78%

SMILES	MIC90 [5]	MIC90 [6]	MIC90 [7]	MIC90 [8]	inhibition of growth at 0.25 µg/mL [1]	inhibition of growth at 0.25 µg/mL [2]	inhibition of growth at 0.25 µg/mL [3]	inhibition of growth at 0.25 µg/mL [4]	inhibition of growth at 16 µg/mL [9]	inhibition of growth at 16 µg/mL [10]	inhibition of growth at 16 µg/mL [11]	inhibition of growth at 8 µg/mL [12]	inhibition of growth at 8 µg/mL [13]	inhibition of growth at 8 µg/mL [14]	inhibition of growth at 4 µg/mL [15]	inhibition of growth at 4 µg/mL [16]	inhibition of growth at 2 µg/mL [17]	inhibition of growth at 2 µg/mL [18]	inhibition of growth at 2 µg/mL [19]	inhibition of growth at 1 µg/mL [20]	further results
O=[N+]([O-])c1cc(S(=O)(=O)C(Cl)Cl)ccc1Cl	16 µg/mL (≈ 52.5 µM)	16 µg/mL (≈ 52.5 µM)	16 µg/mL (≈ 52.5 µM)	16 µg/mL (≈ 52.5 µM)	97.7%	95.2%	99%	98.8%	99.4%	99.6%	99.4%	99.3%	99.2%	98.9%	99.2%	99.3%	99.5%	98.1%	99.2%	98.8%	inhibition of growth at 1 µg/mL [21]: 96%; inhibition of growth at 1 µg/mL [22]: 99%; inhibition of growth at 0.5 µg/mL [23]: 96.7%; inhibition of growth at 0.5 µg/mL [24]: 95.4%; inhibition of growth at 0.5 µg/mL [25]: 99%; Activity [26]: 0.79%; Activity [27]: 1.68%; Activity [28]: 0.8%; Activity [29]: 0.99%; Activity [30]: 1.28%; Activity [31]: 0.8%; Activity [32]: 0.47%
